Dynein transport: inhibitors of GR-EGFP nuclear translocation, primary screen, dynein cargo transport inhibitor project, imaging, high-content, 3617.4 mouse cells. test concentration mostly 20 µM; stimulated with dexamethasone, 1 µM; hits give low values. z-score, hits read low. hit rate 0.47% among 220,000;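 active means plate z-score of nuclear minus cytoplasmic receptor signal below a set negative limit, without overly bright fluorescence or cell loss, cut at about -3.5 in these data, passing the limit was not always enough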;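 further: z-score of nuclear minus cytoplasmic ring GR-EGFP intensity difference per well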
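Buffer or medium: tet-free medium with charcoal-stripped serum / Also added: dexamethasone agonist, 1.0 µM final, for 30 min / Timing: induction 48 h, compound 1 h, agonist 30 min / Measured by: high-content fluorescence imaging after fixation / Read-out: nuclear-to-cytoplasmic GR-EGFP distribution per well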
CHOP inh: inhibitors of CHOP promoter induction, primary screen, cell-based, unfolded protein response, luciferase reporter; hit rate 3.8% among 220,000; AID 2732, 2010; inhibition, % at 10 µM; CHO-K1 CHOP-promoter luciferase, tunicamycin-induced, 15-18 h;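 active means compounds that reduced the stress-induced luciferase reporter signal by more than about 70% of percent inhibition, limit read from the data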
Lmaj promast: Leishmania major promastigote growth inhibition, primary screen. AID 1063, 2008. Leishmania major promastigotes, resazurin fluorescence viability. hit rate 9% among 200,000. inhibition, % at 10 µM; in the data active means inhibition above about 50%;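 further: promastigotes grown with compound for 44 hours at 28 °C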
Autophagy HCS: autophagy modulators in MEF cells, primary screen, imaging, high-content, MEF GFP-LC3; MEF GFP-LC3 puncta imaging; test concentration mostly 10 µM; calls only at 10 µM (by protocol); hit rate 0.98% among 190,000;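 active means percentage of spot-positive cells more than 3 SD above its plate mean, without a fluorescence outlier flag or 80% toxicity; inconclusive means no clear call, values can overlap the other calls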
MT stabilize HCS: microtubule stabilizers in HeLa cells, primary screen, imaging, high-content imaging; HeLa tubulin immunostaining HCS, 24 h; share of cells brighter than vehicle mean+2SD; hit rate 0.83% among 200,000; % tubulin-high responders, % at 10 µM;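 active means plate Z-score above 3 for both tubulin-high and condensed-nucleus cell shares, with cell loss under 80%, at 10 µM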;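 further: anti alpha tubulin signal scored within the nucleus-defined area of each cell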
bCat nuc transl: modulators of beta-catenin nuclear translocation, primary screen, imaging, HeLa cells, immunofluorescence, high-content | nuclear translocation activity, % at 5 µM | hit rate 0.3% among 190,000 | AID 1665, 2009;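 active means nuclear translocation activity above 50% at 5 µM, with a well cell count of 50 or more; inconclusive means wells under 50 cells across six images, flagged as toxic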;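 further: per-cell ratio of nuclear to cytoplasmic median beta-catenin stain intensity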
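Test system: HeLa cells, endogenous beta-catenin; Compound: single 5 µM dose plus 0.02–20 µM confirmation series; Times: compound exposure 24 h at 37°C; Signal: fluorescence imaging of beta-catenin antibody stain plus DAPI; Read-out: % activation, nuclear-to-cytoplasmic median beta-catenin signal ratio per cell.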
CHOP inh conf: retest of CHOP induction inhibitors, confirmation, cell-based; hit rate 45% among 2,100; shares compounds with CHOP inh; CHO-CHOP promoter luciferase reporter, tunicamycin-induced, luminescence; inhibition, % at 10 µM;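 active means mean of three repeat readings of reporter signal inhibition above a set limit, cut at about 70% in these data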
A number is an active result; 0 = inactive; ? = inconclusive; - = no result given. An excerpt weighted towards active compounds, which were near 12% of everything screened.

SMILES	Dynein transport	CHOP inh	Lmaj promast	Autophagy HCS	MT stabilize HCS	bCat nuc transl	CHOP inh conf
O=C1C2=C(NC(=S)NC2c2ccc(Cl)cc2)NC(c2ccc(Cl)cc2)N1c1ccc(Cl)cc1 (stereo unspecified)	0	98	100	0	0	0	0
CCN(CC)S(=O)(=O)c1cccc(NC(=O)COC(=O)CCC(=O)c2ccc(F)cc2)c1	0	0	0	0	0	0	-
O=C(CNC1CCCCCC1)Nc1ccccc1N1CCCCC1	0	98	0	0	0	0	94
COc1ccc(C(=O)NNC(=O)CN2CCN(c3nc(-c4ccccc4)cs3)CC2)cc1	0	0	0	0	0	0	-
O=C(Nc1nnc(COc2ccccc2F)s1)Nc1ccccc1F	0	99	-	-	-	0	0
S=C1NCCc2ccc(Cl)cc2C1c1ccccc1Cl (stereo unspecified)	0	0	0	0	0	0	-
Cc1nnc(Cl)c2nn(-c3ccccc3F)c(C)c12	0	0	0	0	0	0	-
O=C(NC(=S)Nc1ccc2oc(-c3cccnc3)nc2c1)c1cccc(Cl)c1	0	99	0	0	0	0	0
CCCn1c(=O)c(C(=O)NNS(=O)(=O)c2ccc(Cl)cc2)c(O)c2ccccc21	0	107	0	0	0	0	0
COc1ccc(OC)c(C2C=C(c3ccc(C)c(C)c3)Nc3nnnn32)c1 (stereo unspecified)	-	0	-	-	-	0	-
N#Cc1c(N)nc(SCC(=O)C23CC4CC(CC(C4)C2)C3)c(C#N)c1-c1ccc(Cl)cc1	0	101	0	0	0	-	83
O=C(Nc1ccc(S(=O)(=O)N2CCOCC2)cc1)c1ccc(CN2CCc3ccccc3C2)cc1	0	101	91	0	0	0	89
ClC(Cl)(c1nnnn1-c1ccccc1)c1nnnn1-c1ccccc1	0	108	0	0	0	0	0
Cc1ccccc1N(C(=O)Cc1c[nH]c2ccccc12)C(C(=O)NC1CCCCC1)c1ccco1 (stereo unspecified)	0	103	0	0	0	0	0
CCOC(=O)c1cc(-c2ccc(OC)cc2)nn1-c1ccc(C(=O)O)cc1	0	0	0	0	0	0	-
COc1cc(NC(=S)NCc2cccnc2)c(OC)cc1Cl	0	0	0	0	0	0	-
O=C(O)c1ccc(NC(=O)C2(c3ccccc3)CCOCC2)cc1	0	0	0	0	0	0	-
CCOc1ccc(-c2nc(N)ncc2Oc2cccc(OC)c2)c(O)c1	0	110	0	0	8.2	-	0
O=C(c1cccc(C(=O)N2CCN(Cc3ccccc3)CC2)c1)N1CCN(Cc2ccccc2)CC1	0	0	0	0	0	0	-
O=S(=O)(Nc1nc2ccccc2nc1Cl)c1ccc(Br)cc1	0	0	0	0	0	0	-
O=C(O)c1cc2nc(C3CC3)cc(C(F)(F)F)n2n1	0	0	0	-	0	0	-
COc1ccc(-c2nc(NC(=O)c3ccccc3)sc2-c2ccc([N+](=O)[O-])cc2)cc1	0	0	0	0	0	0	-
Cc1cc(-c2ccccc2)n(-c2cc(N/N=C/c3ccccc3O)ncn2)n1	0	102	100	0	0	128	0
C=CCN1C(=O)/C(=N/n2cnnc2)c2ccccc21	0	0	0	0	0	0	-
Cn1c(=O)c(-c2cc(Br)ccc2N)nc2ccccc21	0	0	0	0	0	-	-
SMILES	Dynein transport	CHOP inh	Lmaj promast	Autophagy HCS	MT stabilize HCS	bCat nuc transl	CHOP inh conf
COC(=O)c1cn(CCOc2ccccc2OC)c2ccccc12	0	0	0	0	0	-	-
COC(=O)C(CC(C)C)N1CCC(=O)c2ccccc2S1(=O)=O (stereo unspecified)	0	0	-	-	-	0	-
CCS(=O)(=O)c1ccc(O)c(NC(=O)CC2(CC(=O)O)CCCC2)c1	0	0	-	-	-	0	-
Cc1cccc(C)c1NC(=O)COc1ccccc1C(=O)Nc1ccc(Br)cn1	0	106	0	0	0	0	102
Cc1nn(Cc2ccccc2)c(C)c1NC(=O)CSc1nc2sc3c(c2c(=O)n1C)CCC3	0	-	0	0	0	-	-
CCN1C(=O)C(CC(=O)Nc2ccc(OC)cc2)N(CCN2CCOCC2)C1=S (stereo unspecified)	0	0	-	-	-	0	-
COc1cc(/C=C(\C#N)c2nc3ccccc3[nH]2)cc(Br)c1OCc1ccc(F)cc1	0	104.2	0	0	0	0	84.1
NC(N)=N/N=C/c1ccc(OCc2ccc(Cl)cc2)cc1	0	107	101	0	0	0	0
Cc1nn(C)c(C)c1/C=N/NC(=O)CCn1nc(C)c([N+](=O)[O-])c1C	0	0	0	0	0	0	-
Cc1ccc(N(C(=O)Cn2nnc(-c3ccccc3)n2)C(C(=O)NC2CCCCC2)c2ccccn2)cc1C (stereo unspecified)	0	0	0	0	0	0	-
O=C(CCCN1C(=O)c2ccccc2C1=O)Nc1cccc(S(=O)(=O)NC2=NCCC2)c1	0	0	0	0	0	0	-
CN(Cc1ccco1)C(=O)C1CCC(=O)N1Cc1ccc(F)cc1 (stereo unspecified)	0	-	0	0	0	0	-
COC(=O)c1cc(C(=O)OC)[nH]n1	0	0	0	0	0	0	-
Cn1c(N)c(C(=O)COC(=O)CC2CC3CCC2C3)c(=O)n(C)c1=O (stereo unspecified)	0	0	0	0	0	0	-
CC1=C(C)CS(=O)N(S(=O)(=O)c2ccc(Cl)cc2)C1 (stereo unspecified)	0	-	0	0	0	0	0
O=C1NC(CCc2ccccc2)C(=O)N1CCOc1ccccc1 (stereo unspecified)	0	0	0	0	0	0	-
COC(=O)c1ccc2c(=O)n(NC(=O)C(c3ccccc3)c3ccccc3)c(=S)[nH]c2c1	0	102	0	0	0	0	0
COc1ccccc1CNCc1cccc(Oc2ccccc2)c1	0	0	0	0	0	0	-
CC(C)N(Cc1nc(-c2ccccc2)no1)C(=O)C(Cl)(Cl)Cl	0	0	0	0	0	0	-
CC1(c2ccccc2)CC(C)(C)N2C(=O)/C(=C3\SC(=S)NC3=O)c3cccc1c32 (stereo unspecified)	0	97	0	0	0	0	82
O=C(Nc1nnc(CC2=CCCCC2)s1)Nc1ccccc1F	0	98	-	-	-	0	0
CC(C)(C)OC(=O)CNC(=O)c1[nH]cnc1C(=O)Nc1ccc(Cl)cc1	0	100	-	-	-	0	77
CCCCn1c(-c2nonc2N)nc2ccccc21	0	100	0	0	0	0	0
CCOC(=O)c1ccc(NC(=O)CCc2nc(-c3cccc(C)c3)no2)cc1	0	98	0	0	0	-	0
O=C(N/N=C/c1cccc([N+](=O)[O-])c1)c1cccc2cc[nH]c12	0	100.6	0	0	0	0	0
O=C(CN1C(=O)c2ccccc2S1(=O)=O)c1ccc2c(c1)OCCCO2	0	104	-	-	-	0	121

Source: PubChem BioAssay
